Measured values from ChEMBL document CHEMBL1147366, “Cytotoxic and antimalarial alkaloids from the tubers of Stephania pierrei” (J Nat Prod, 1993).
Converted amounts (≈) assume the structure as drawn.

Tests used:
Plasmodium falciparum [1] = assay: Antimalarial activity after 24 hrs against chloroquine-sensitive Plasmodium falciparum D6 infected type A+ human erythrocytes by [3H]hypoxanthine uptake; type: functional; conditions: read-out: ED50 (the source's name)
Plasmodium falciparum [2] = assay: Antimalarial activity after 24 hrs against chloroquine-resistant Plasmodium falciparum W2 infected type A+ human erythrocytes by [3H]hypoxanthine uptake; type: functional; conditions: read-out: ED50 (the source's name)
[3] = Cytotoxicity against human BCA1 cells after 3 days by SRB assay; type: functional; conditions: BCA1, 72 h, read-out: ED50 (the source's name)
HT-1080 = assay: Cytotoxicity against human HT1080 cells after 3 days by SRB assay; type: functional; conditions: HT-1080, 72 h, read-out: ED50 (the source's name)
[4] = Cytotoxicity against human LUC1 cells after 3 days by SRB assay; type: functional; conditions: LUC1, 72 h, read-out: ED50 (the source's name)
SK-MEL-2 = assay: Cytotoxicity against human SK-MEL-2 cells after 3 days by SRB assay; type: functional; conditions: SK-MEL-2, 72 h, read-out: ED50 (the source's name)
[5] = Cytotoxicity against human Col1 cells after 3 days by SRB assay; type: functional; conditions: Col1, 72 h, read-out: ED50 (the source's name)
[6] = Cytotoxicity against human KB cells after 3 days by SRB assay; type: cell-based; conditions: read-out: ED50
[7] = Cytotoxicity against vinblastine-resistant human KBV1 cells after 3 days by SRB assay; type: functional; conditions: KB-V1, 72 h, read-out: ED50 (the source's name)
P388 = assay: Cytotoxicity against mouse P388 cells after 3 days by SRB assay; type: functional; conditions: P388, 72 h, read-out: ED50 (the source's name)
A-431 = assay: Cytotoxicity against human A431 cells after 3 days by SRB assay; type: functional; conditions: A-431, 72 h, read-out: ED50 (the source's name)
LNCaP = assay: Cytotoxicity against human LNCAP cells after 3 days by SRB assay; type: functional; conditions: 72 h, read-out: ED50 (the source's name)
ZR-75-1 = assay: Cytotoxicity against human ZR-75-1 cells after 3 days by SRB assay; type: functional; conditions: ZR-75-1, 72 h, read-out: ED50 (the source's name)
[8] = Cytotoxicity against human U373 cells after 3 days by SRB assay; type: functional, U-373MG ATCC; conditions: U373 MG, 72 h, read-out: ED50 (the source's name)
[9] = Selectivity index, ED50 for human KB cells to ED50 for chloroquine-sensitive Plasmodium falciparum D6; type: toxicity, cell-based; conditions: read-out: Ratio ED50
How it was run: (§1)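 Selectivity index is the ED50 in KB cells divided by the ED50 against the P. falciparum strain (D-6, chloroquine-sensitive; W-2, chloroquine-resistant). Parasite ED50s are expressed in ng/ml and KB ED50s in µg/ml.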

[10] = Selectivity index, ED50 for human KB cells to ED50 for chloroquine-resistant Plasmodium falciparum W2; type: toxicity, cell-based; conditions: read-out: Ratio ED50; how it was run: as §1

SMILES	EC50 (Plasmodium falciparum [1]) [µg/mL]	EC50 (Plasmodium falciparum [2]) [µg/mL]	selectivity ratio [9]	selectivity ratio [10]	further results
COc1cc2c(cc1OC)[C@@H]1Cc3ccc(OC)c(OC)c3C[N+]1(C)CC2.[Cl-] (some centres not stated)	> 10	> 10	–	–	–
COc1ccc2c(c1O)C(Cc1ccc(O)cc1)[N+](C)(C)CC2.[Cl-] (racemic)	> 10	> 10	–	–	–
COc1c(O)cc2c3c1-c1ccccc1C[C@H]3NCC2 [(-)-ASIMILOBINE]	0.95 (≈ 3.55 µM)	0.47 (≈ 1.76 µM)	> 21	> 42	EC50 [3]: > 20 µg/mL; EC50 (HT-1080): > 20 µg/mL; EC50 [4]: > 20 µg/mL; EC50 (SK-MEL-2): > 20 µg/mL; EC50 [5]: > 20 µg/mL; CC50 at 72 h [6]: > 20 µg/mL; EC50 [7]: > 20 µg/mL; EC50 (P388): > 20 µg/mL; EC50 (A-431): > 20 µg/mL; EC50 (LNCaP): > 20 µg/mL; EC50 (ZR-75-1): > 20 µg/mL; EC50 [8]: > 20 µg/mL
COc1ccc(C[C@H]2c3cc(O)c(OC)cc3CCN2C)cc1O [(S)-RETICULINE]	4.05 (≈ 12.3 µM)	4.47 (≈ 13.6 µM)	–	–	–
c1ccc2c(c1)C[C@H]1NCCc3cc4c(c-2c31)OCO4 [ANONAINE]	1.29 (≈ 4.86 µM)	1.9 (≈ 7.16 µM)	5	3	EC50 [3]: 3.3 µg/mL (≈ 12.4 µM); EC50 (HT-1080): 2.4 µg/mL (≈ 9.05 µM); EC50 [4]: 1.8 µg/mL (≈ 6.78 µM); EC50 (SK-MEL-2): 15.8 µg/mL (≈ 59.6 µM); EC50 [5]: 4 µg/mL (≈ 15.1 µM); CC50 at 72 h [6]: 2.6 µg/mL (≈ 9.8 µM); EC50 [7]: 1.8 µg/mL (≈ 6.78 µM); EC50 (P388): > 5 µg/mL; EC50 (A-431): 4.2 µg/mL (≈ 15.8 µM); EC50 (LNCaP): 2.9 µg/mL (≈ 10.9 µM); EC50 (ZR-75-1): 2.7 µg/mL (≈ 10.2 µM); EC50 [8]: 1.5 µg/mL (≈ 5.65 µM)
C[C@@H]1CC[C@H]2[C@@H](C)C(=O)O[C@@H]3O[C@@]4(C)CC[C@@H]1[C@]32OO4 [ARTEMISININ]	0.0006 (≈ 0.00213 µM)	0.0005 (≈ 0.00177 µM)	> 33300	40000	–
COc1cc2c(cc1O)C[C@H]1c3c(cc4c(c3-2)OCO4)CCN1C [CASSYTHICINE]	2.29 (≈ 7.04 µM)	2.26 (≈ 6.95 µM)	2	3	EC50 [3]: 6.8 µg/mL (≈ 20.9 µM); EC50 (HT-1080): 7.6 µg/mL (≈ 23.4 µM); EC50 [4]: 6.6 µg/mL (≈ 20.3 µM); EC50 (SK-MEL-2): 8.9 µg/mL (≈ 27.4 µM); EC50 [5]: 7.3 µg/mL (≈ 22.4 µM); CC50 at 72 h [6]: 3 µg/mL (≈ 9.22 µM); EC50 [7]: 1.2 µg/mL (≈ 3.69 µM); EC50 (P388): > 5 µg/mL; EC50 (A-431): 10.5 µg/mL (≈ 32.3 µM); EC50 (LNCaP): 6.1 µg/mL (≈ 18.7 µM); EC50 (ZR-75-1): 9.8 µg/mL (≈ 30.1 µM); EC50 [8]: 4.8 µg/mL (≈ 14.8 µM)
CCN(CC)CCCC(C)Nc1ccnc2cc(Cl)ccc12 (configuration not stated) [CHLOROQUINE]	0.0013 (≈ 0.00406 µM)	0.0112 (≈ 0.035 µM)	–	–	–
COc1ccc2c(c1O)-c1c(O)c(OC)cc3c1[C@H](C2)[N+](C)(C)CC3 [MAGNOFLORINE]	> 10	> 10	–	–	–
OC(c1cc(C(F)(F)F)nc2c(C(F)(F)F)cccc12)C1CCCCN1 (configuration not stated) [MEFLOQUINE]	0.0073 (≈ 0.0193 µM)	0.0016 (≈ 0.00423 µM)	–	–	–
C=C[C@H]1CN2CC[C@H]1C[C@H]2[C@H](O)c1ccnc2ccc(OC)cc12 [QUININE]	0.0094 (≈ 0.029 µM)	0.0245 (≈ 0.0755 µM)	> 2130	> 820	–
COc1cc2c(cc1OC)[C@@H]1Cc3ccc(OC)c(OC)c3CN1CC2 [TETRAHYDROPALMATINE]	> 10	5.02 (≈ 14.1 µM)	–	–	–
COc1cc2c(cc1OC)CN1CCc3cc(OC)c(OC)cc3[C@@H]1C2 [XYLOPININE]	> 10	> 10	–	–	–
